Data taken from ChEMBL document CHEMBL1144979, “Combinatorial modification of natural products: synthesis and in vitro analysis of derivatives of thiazole peptide antibiotic GE2270 A: A-ring modifications” (Bioorg Med Chem Lett, 2003).
In brackets after ≈: the same amount, converted by molar mass.

Experiments:
Enterococcus faecalis [1] = experiment: In vitro antibacterial activity against Vancomycin-resistant Enterococcus faecalis ATCC 51299; format: functional
Staphylococcus aureus [2] = experiment: In vitro antibacterial activity against methicillin sensitive Staphylococcus aureus ATCC 25923; format: functional
Procedure, shortened: (§1)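 MICs by NCCLS broth dilution guidelines, modified by adding 0.02% bovine serum albumin to the growth medium; purified, resynthesized compounds tested against the expanded bacterial panel.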

Streptococcus pyogenes = experiment: In vitro antibacterial activity against Streptococcus pyogenes (ATTC19615); format: functional; procedure, shortened: as §1
Streptococcus pneumoniae = experiment: In vitro antibacterial activity against Streptococcus pneumoniae (ATTC49619); format: functional; procedure, shortened: as §1
Haemophilus influenzae [3] = experiment: In vitro antibacterial activity against Haemophilus influenzae (ATTC31517); format: functional; procedure, shortened: as §1
Escherichia coli = experiment: In vitro antibacterial activity against Escherichia coli (A G100B); format: functional; procedure, shortened: as §1
Enterococcus faecium = experiment: In vitro antibacterial activity against Vancomycin-susceptible Enterococcus faecium BM4147.1; format: functional; procedure, shortened: as §1
Haemophilus influenzae [4] = experiment: In vitro antibacterial activity against Haemophilus influenzae (acr, LS-2); format: functional; procedure, shortened: as §1
Staphylococcus aureus [5] = experiment: In vitro antibacterial activity against methicillin resistant Staphylococcus aureus (MRSA) ATCC 33591; format: functional
[6] = test system: Staphylococcus epidermidis; experiment: In vitro antibacterial activity against Staphylococcus epidermidis (ATCC 12228); format: functional; procedure, shortened: as §1
[7] = Inhibitory activity against elongation factor Tu (EF-Tu); format: functional, Bacteria
Enterococcus faecalis [8] = experiment: In vitro antibacterial activity against Vancomycin-resistant Enterococcus faecalis (ATTC51299)

SMILES	MIC (Enterococcus faecalis [1]) [µg/mL]	MIC (Staphylococcus aureus [2]) [µg/mL]	MIC (Streptococcus pyogenes) [µg/mL]	MIC (Streptococcus pneumoniae) [µg/mL]	MIC (Haemophilus influenzae [3]) [µg/mL]	MIC (Escherichia coli) [µg/mL]	MIC (Enterococcus faecium) [µg/mL]	MIC (Haemophilus influenzae [4]) [µg/mL]	MIC (Staphylococcus aureus [5]) [µg/mL]	MIC [6] [µg/mL]	IC50 [7] [nM]	MIC (Enterococcus faecalis [8]) [µg/mL]
CNC(=O)C[C@@H]1NC(=O)c2csc(n2)-c2ccc(-c3nc(COC(=O)NCCCCC(=O)O)cs3)nc2-c2csc(n2)-c2csc(n2)C(C(O)c2ccccc2)NC(=O)CNC(=O)c2nc(sc2COC)[C@H](C(C)C)NC(=O)c2nc1sc2C (some centres undefined)	0.5 (≈ 0.399 µM)	0.5 (≈ 0.399 µM)	4 (≈ 3.19 µM)	2 (≈ 1.59 µM)	8 (≈ 6.38 µM)	> 16	0.125 (≈ 0.0996 µM)	2 (≈ 1.59 µM)	0.25 (≈ 0.199 µM)	0.5 (≈ 0.399 µM)		
CNC(=O)C[C@@H]1NC(=O)c2csc(n2)-c2ccc(-c3nc(COC(=O)NCC(O)CC(=O)O)cs3)nc2-c2csc(n2)-c2csc(n2)C(C(O)c2ccccc2)NC(=O)CNC(=O)c2nc(sc2COC)[C@H](C(C)C)NC(=O)c2nc1sc2C (some centres undefined)	1 (≈ 0.796 µM)	1 (≈ 0.796 µM)	8 (≈ 6.37 µM)	4 (≈ 3.18 µM)	> 16	> 16	0.5 (≈ 0.398 µM)	2 (≈ 1.59 µM)	0.5 (≈ 0.398 µM)	2 (≈ 1.59 µM)		
CNC(=O)C[C@@H]1NC(=O)c2csc(n2)-c2ccc(-c3nc(C(=O)NCC(O)CC(=O)O)cs3)nc2-c2csc(n2)-c2csc(n2)C(C(O)c2ccccc2)NC(=O)CNC(=O)c2nc(sc2COC)[C@H](C(C)C)NC(=O)c2nc1sc2C (some centres undefined)	0.25 (≈ 0.204 µM)	1 (≈ 0.815 µM)	1 (≈ 0.815 µM)	2 (≈ 1.63 µM)	> 16	> 16	0.25 (≈ 0.204 µM)	2 (≈ 1.63 µM)	0.25 (≈ 0.204 µM)	2 (≈ 1.63 µM)		
CNC(=O)C[C@@H]1NC(=O)c2csc(n2)-c2ccc(-c3nc(C4=N[C@H](C(=O)N5CCC[C@H]5C(N)=O)CO4)cs3)nc2-c2csc(n2)-c2csc(n2)C(C(O)c2ccccc2)NC(=O)CNC(=O)c2nc(sc2COC)[C@H](C(C)C)NC(=O)c2nc1sc2C (some centres undefined)		0.03 (≈ 0.0232 µM)	0.125 (≈ 0.0969 µM)	0.06 (≈ 0.0465 µM)	> 16	> 16	0.015 (≈ 0.0116 µM)	> 16	0.03 (≈ 0.0232 µM)	0.03 (≈ 0.0232 µM)	5	0.015 (≈ 0.0116 µM)
CN[C@H](CC(C)C)C(=O)N[C@H]1C(=O)N[C@@H](CC(N)=O)C(=O)N[C@H]2C(=O)N[C@H]3C(=O)N[C@H](C(=O)N[C@H](C(=O)O)c4cc(O)cc(O)c4-c4cc3ccc4O)[C@H](O)c3ccc(c(Cl)c3)Oc3cc2cc(c3O[C@@H]2O[C@H](CO)[C@@H](O)[C@H](O)[C@H]2O[C@H]2C[C@](C)(N)[C@H](O)[C@H](C)O2)Oc2ccc(cc2Cl)[C@H]1O [VANCOMYCIN]	> 16		0.25 (≈ 0.173 µM)	0.125 (≈ 0.0863 µM)	> 16	> 16		> 16				
CNC(=O)C[C@@H]1NC(=O)c2csc(n2)-c2ccc(-c3nc(COC(=O)N[C@H](C)C(=O)O)cs3)nc2-c2csc(n2)-c2csc(n2)C(C(O)c2ccccc2)NC(=O)CNC(=O)c2nc(sc2COC)[C@H](C(C)C)NC(=O)c2nc1sc2C (some centres undefined)	1 (≈ 0.815 µM)	0.5 (≈ 0.408 µM)	2 (≈ 1.63 µM)	2 (≈ 1.63 µM)	16 (≈ 13 µM)	> 16	0.25 (≈ 0.204 µM)	1 (≈ 0.815 µM)	0.5 (≈ 0.408 µM)	2 (≈ 1.63 µM)		
CNC(=O)C[C@@H]1NC(=O)c2csc(n2)-c2ccc(-c3nc(COC(=O)NCCCC(=O)O)cs3)nc2-c2csc(n2)-c2csc(n2)C(C(O)c2ccccc2)NC(=O)CNC(=O)c2nc(sc2COC)[C@H](C(C)C)NC(=O)c2nc1sc2C (some centres undefined)	0.125 (≈ 0.101 µM)	0.25 (≈ 0.202 µM)	8 (≈ 6.45 µM)	2 (≈ 1.61 µM)	16 (≈ 12.9 µM)	> 16	0.06 (≈ 0.0484 µM)	4 (≈ 3.22 µM)	0.125 (≈ 0.101 µM)	0.25 (≈ 0.202 µM)		
CNC(=O)C[C@@H]1NC(=O)c2csc(n2)-c2ccc(-c3nc(COC(=O)N(C)CCCC(=O)O)cs3)nc2-c2csc(n2)-c2csc(n2)C(C(O)c2ccccc2)NC(=O)CNC(=O)c2nc(sc2COC)[C@H](C(C)C)NC(=O)c2nc1sc2C (some centres undefined)	0.5 (≈ 0.399 µM)	0.5 (≈ 0.399 µM)	> 16	> 16	8 (≈ 6.38 µM)	> 16	0.5 (≈ 0.399 µM)	2 (≈ 1.59 µM)	0.25 (≈ 0.199 µM)	0.5 (≈ 0.399 µM)		
CNC(=O)C[C@@H]1NC(=O)c2csc(n2)-c2ccc(-c3nc(C(=O)N(C)CCCC(=O)O)cs3)nc2-c2csc(n2)-c2csc(n2)C(C(O)c2ccccc2)NC(=O)CNC(=O)c2nc(sc2COC)[C@H](C(C)C)NC(=O)c2nc1sc2C (some centres undefined)	0.25 (≈ 0.204 µM)	0.5 (≈ 0.408 µM)	4 (≈ 3.27 µM)	2 (≈ 1.63 µM)	2 (≈ 1.63 µM)	> 16	0.125 (≈ 0.102 µM)	1 (≈ 0.817 µM)	0.25 (≈ 0.204 µM)	1 (≈ 0.817 µM)		
CNC(=O)C[C@@H]1NC(=O)c2csc(n2)-c2ccc(-c3nc(C(=O)NCC(O)CO)cs3)nc2-c2csc(n2)-c2csc(n2)C(C(O)c2ccccc2)NC(=O)CNC(=O)c2nc(sc2COC)[C@H](C(C)C)NC(=O)c2nc1sc2C (some centres undefined)	0.015 (≈ 0.0125 µM)	0.125 (≈ 0.104 µM)					0.015 (≈ 0.0125 µM)		0.06 (≈ 0.0501 µM)			
CNC(=O)C[C@@H]1NC(=O)c2csc(n2)-c2ccc(-c3nc(C(=O)NCCC[N+]4([O-])CCOCC4)cs3)nc2-c2csc(n2)-c2csc(n2)C(C(O)c2ccccc2)NC(=O)CNC(=O)c2nc(sc2COC)[C@H](C(C)C)NC(=O)c2nc1sc2C (some centres undefined)	2 (≈ 1.58 µM)	2 (≈ 1.58 µM)					1 (≈ 0.789 µM)		2 (≈ 1.58 µM)			
CNC(=O)C[C@@H]1NC(=O)c2csc(n2)-c2ccc(-c3nc(COC(=O)N[C@@H](C)C(=O)O)cs3)nc2-c2csc(n2)-c2csc(n2)C(C(O)c2ccccc2)NC(=O)CNC(=O)c2nc(sc2COC)[C@H](C(C)C)NC(=O)c2nc1sc2C (some centres undefined)	0.5 (≈ 0.408 µM)	1 (≈ 0.815 µM)	8 (≈ 6.52 µM)	4 (≈ 3.26 µM)	16 (≈ 13 µM)	> 16	0.25 (≈ 0.204 µM)	1 (≈ 0.815 µM)	0.5 (≈ 0.408 µM)	2 (≈ 1.63 µM)		
CNC(=O)C[C@@H]1NC(=O)c2csc(n2)-c2ccc(-c3nc(C(=O)NCCOCCO)cs3)nc2-c2csc(n2)-c2csc(n2)C(C(O)c2ccccc2)NC(=O)CNC(=O)c2nc(sc2COC)[C@H](C(C)C)NC(=O)c2nc1sc2C (some centres undefined)	0.06 (≈ 0.0495 µM)	0.25 (≈ 0.206 µM)					0.125 (≈ 0.103 µM)		0.06 (≈ 0.0495 µM)			
